Data on ten compounds can be found in article PMC4841444 (Lipids, 2015).

The structures appear in SMILES notation.

The term IC50 denotes the concentration that inhibits the measured activity by half.

One data set deals with recombinant HIV-1-RT (Human immunodeficiency virus type 1 group M subtype B, UniProt P03366). Put plainly: Reverse Transcriptase Colorimetric Assay. The data set is classed as biochemical.
Data set [1] in a line: Cytotoxicity against PBMC. The data set is classed as cell-based. To be noted: human, peripheral blood mononuclear cells (PBMC). In short, it runs like this: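 PBMCs from healthy volunteers, grown in IL-2-supplemented medium, seeded at 20,000 cells/well and exposed to fatty acids at 5–500 µM final. Incubation 3 days at 37 °C in humidified 5% CO2. Viability read by MTT.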
The subject of another data set is HIV-1 RT. To be noted: read-out: IC50 against HIV-1 RT; non-competitive inhibitor; cited from earlier work.

In the case of `CCCCCCCCCCCCCCCCCCCC#CCCCC(=O)O` [1a, 5-Pentacosynoic acid], the IC50 at recombinant HIV-1-RT was 24 ± 1 µM. The same compound displayed an IC50 at 3 days in data set [1] of over 500 µM.
The compound `CCCCCCCCCCCCCCCC#CCCCCCCCC(=O)O` [1b, 9-Pentacosynoic acid] showed an IC50 at 3 days in data set [1] of over 500 µM.
For `CCCCCCCCCCCCCCCCCCCCCCC#CC(=O)O` [2-Pentacosynoic acid], the IC50 on recombinant HIV-1-RT is 566 ± 1 µM.
Take `CCCCCCCCCCCCCCCCCCC/C=C\CCCC(=O)O` [2a, (5Z)-5-Pentacosenoic acid]: the IC50 at recombinant HIV-1-RT was 38 ± 1 µM. The compound further had an IC50 at 3 days in data set [1] of over 500 µM.
As for `CCCCCCCCCCCCCCC/C=C\CCCCCCCC(=O)O` [2b, (9Z)-9-Pentacosenoic acid], on recombinant HIV-1-RT, the IC50 turned out to be 54 ± 1 µM. This compound returned an IC50 at 3 days in data set [1] of over 500 µM.
Consider `CCCCCCCCCCC#CCCCCC(=O)O` [6-Heptadecynoic acid], for which, on recombinant HIV-1-RT, the IC50 is over 1000 µM.
Turning to `CCCCCCCCCCCCCC#CCCCCC(=O)O` [6-Icosynoic acid], the IC50 at recombinant HIV-1-RT is over 1000 µM.
Turning to `CCCCCCCC/C=C\CCCCCCCCCCCCCC(=O)O` [Nervonic acid, cis-15-tetracosenoic acid], the figures for the IC50 at recombinant HIV-1-RT and in the data set with HIV-1 RT were 12 ± 1 µM and 4.8 µM, respectively. Also, the IC50 at 3 days in data set [1] was over 500 µM.
Take `CCCCCCCCCCCCCCCC(=O)O` [Palmitic acid]: on recombinant HIV-1-RT, the 50% inhibitory concentration (IC50) was over 1000 µM.
For the compound `CCCCCCCCCCCCCCCCCCCCCCCCC(=O)O` [Pentacosanoic acid], the “inhibition of the HIV-1 RT enzyme (in words)” value on recombinant HIV-1-RT (recombinant HIV-1 RT, colorimetric assay) is reported as “does not inhibit HIV-1 RT at all”.
